Data as given in ChEMBL document CHEMBL1122853, “New bicyclic antidepressant agent. Synthesis and activity of napactadine and related compounds” (J Med Chem, 1985).
Calls of active or inactive are those of the source. The rule behind the calls is not given here.

How the values were obtained:
Mus musculus [1] = assay: Effective dose required to prevent reserpine ptosis in mice, administered orally(po); format: functional
Summary of the method: (§1)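 Male Swiss-Webster or Harlan ICR mice, five per dose. Drug in saline given po or ip per line. Reserpine 2.5 mg/kg ip 30 min later. Complete absence of ptosis at 45 min after reserpine scored as positive. ED50 by Litchfield-Wilcoxon or Horn method, with 95% confidence intervals.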

Mus musculus [2] = assay: Effective dose required to prevent reserpine ptosis in mice, administered intraperitoneally.; format: functional, organism-based; summary of the method: as §1
Mus musculus [3] = assay: Effective dose required to prevent reserpine ptosis in mice, administered (po)orally; format: functional; summary of the method: as §1
Mus musculus [4] = assay: (§2) Effective dose required to prevent reserpine ptosis in mice, administered intraperitoneally; format: functional; details: ip; summary of the method: as §1
Mus musculus [5] = assay: Effective dose required to potentiate yohimbine hydrochloride induced lethality in mice, administered intraperitoneally; format: functional; details: ip
Summary of the method: (§3)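 Male Swiss-Webster or Swiss ND/4 mice, 20-24 g, randomized into groups of 10 and housed five per cage. Test drug in saline given ip, with a saline control group. Yohimbine hydrochloride 20 mg/kg sc was given 30 min later, and mice were then reaggregated.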

Mus musculus [6] = assay: Effective dose required to prevent reserpine ptosis in mice, administered orally; format: functional; details: po; summary of the method: as §1
Mus musculus [7] = assay: Effective dose required to prevent reserpine ptosis in mice, administered orally(po); NA=Not active at 100 mg/kg; format: functional, organism-based; set-up: dose 100 mg/kg; summary of the method: as §1
Mus musculus [8] = assay: Electrical shock aggression was evaluated in mice, administered intraperitoneally; format: functional; details: ip
Summary of the method: (§4)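 Pairs of mice placed under an inverted 1000 cm3 beaker and shocked through the floor grid (3 mA, 3 Hz) for 2 min. Drug given ip 30 min before testing; scored all-or-none against a saline group. Fighting counted as inhibited when mean attacks fell 1.5 SD below the vehicle mean.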

Mus musculus [9] = assay: Effective dose required to potentiate yohimbine hydrochloride induced lethality in mice, administered intraperitoneally; NA=Not active; format: functional, organism-based
Summary of the method: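 Male Swiss-Webster or Swiss ND/4 mice, 20-24 g, randomized into groups of 10 and aggregated five per cage. Test drug in saline given ip, with a saline control group. Yohimbine HCl (20 mg/kg, sc) injected 30 min later, then mice reaggregated.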

Mus musculus [10] = assay: Effective dose required to prevent reserpine ptosis in mice administered (po)orally; NA=Not active; format: functional, organism-based; summary of the method: as §1
[11] = Lethal dose in mouse i.p.; format: toxicity, organism-based; details: in vivo, ip
Summary of the method: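 Male Swiss-Webster albino mice, 20-24 g, in groups of five. Each group received one dose ip in saline (prepared 30 min before injection) at 10 mL/kg. Mice were held singly for about 5 h, then housed together with food and water. Deaths were counted at 1 and 24 h. LD50 by Litchfield-Wilcoxon.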

[12] = Therapeutic index administered perorally in mouse; format: organism-based; details: in vivo, po, read-out: Therapeutic index
Summary of the method: (§5)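 Index from mouse LD50 over reserpine-ptosis ED50 by the same route. […] Deaths recorded at 1 and 24 h; Litchfield-Wilcoxon calculation.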

Mus musculus [13] = assay: Electrical shock aggression was evaluated in mice, administered intraperitoneally; NA means no aggression blockade at 46.4 mg/kg; format: functional, organism-based; set-up: dose 46.4 mg/kg; summary of the method: as §4
[14] = Therapeutic index administered intraperitoneally in mouse; format: organism-based; details: in vivo, ip, read-out: Therapeutic index; summary of the method: as §5
[15] = Lethal dose in mouse p.o.; format: toxicity, organism-based; details: in vivo, po
Mus musculus [16] = assay: Effective dose required to prevent reserpine ptosis in mice, administered intraperitoneally; NA=Not active at 100 mg/kg; format: functional, organism-based; set-up: dose 100 mg/kg; summary of the method: as §1
[17] = Therapeutic index after administered intraperitoneally in mouse; format: organism-based; details: in vivo, ip, read-out: Therapeutic index; summary of the method: as §5
Mus musculus [18] = assay: Compound (administered intraperitoneally) was tested for yohimbine lethality potentiation; format: functional; details: ip; summary of the method: as §3
Mus musculus [19] = assay: as §2; format: functional; details: ip; summary of the method: as §1; remark: listed apart in the source

With `Cl.N=C(Cc1ccc2ccccc2c1Cl)N1CCN(c2cccc(Cl)c2)CC1` as the compound, how does the ED50 (Mus musculus [1]) read?
Its ED50 is 16.2 mg/kg.

For `C/N=C(/Cc1ccc(-c2ccccc2)cc1)NC`, which ED50 (Mus musculus [2]) is on record?
The ED50 was “inactive”.

With `Cl.N=C(Cc1ccc2ccccc2c1Cl)N1CCC(O)(c2ccccc2)CC1` as the compound, how does the ED50 (Mus musculus [1]) read?
The ED50 was 24.5 mg/kg.

For `CC1CN(C(=N)Cc2ccc3ccccc3c2)CC(C)O1.Cl` (stereo unspecified), which ED50 (Mus musculus [3]) is on record?
Its ED50 is 28.7 mg/kg.

With `Cl.N=C(Cc1ccc2ccccc2c1Cl)N1CCOCC1` as the compound, how does the ED50 (Mus musculus [1]) read?
The ED50 was 15 mg/kg.

Which results are given for `C/N=C(\NC)c1ccccc1.Cl`?
ED50 (Mus musculus [4]): 0.8 mg/kg; ED50 (Mus musculus [5]): 4 mg/kg

Which ED50 (Mus musculus [2]) does the source give for `CC/N=C(/Cc1cccc2ccccc12)NCC` here?
The ED50 was “inactive”.

Which ED50 (Mus musculus [2]) does the source give for `CC/N=C(/Cc1ccc(Cl)cc1Cl)NCC` here?
The ED50 was “inactive”.

Which ED50 (Mus musculus [2]) does the source give for `CC/N=C(/Cc1ccc(F)cc1)NCC` here?
Its ED50 is “inactive”.

For `Cl.N=C(Cc1ccc2ccccc2c1Cl)N1CCC(c2ccccc2)CC1`, which ED50 (Mus musculus [6]) is on record?
The ED50 was 8.8 mg/kg.

With `N=C(Cc1ccc2ccccc2c1Cl)N1CCN(Cc2ccccc2)CC1` as the compound, how does the ED50 (Mus musculus [7]) read?
Its ED50 is “inactive”.

Which ED50 (Mus musculus [3]) does the source give for `Cl.N=C(Cc1ccc2ccccc2c1)N1CCC(N2CCCCC2)CC1` here?
The ED50 was 40.8 mg/kg.

With `CC/N=C(/Cc1c(Cl)cccc1Cl)NCC` as the compound, how does the ED50 (Mus musculus [2]) read?
Its ED50 is “inactive”.

For `CC/N=C(/Cc1ccc(Br)cc1)NCC.Cl`, which ED50 (Mus musculus [4]) is on record?
The ED50 was 2.8 mg/kg.

What about the ED50 (Mus musculus [5]) of the same compound?
The ED50 was 2.7 mg/kg.

Which ED50 (Mus musculus [8]) does the source give for `CN(C)CCCN1c2ccccc2CCc2ccccc21` [IMIPRAMINE] here?
The ED50 was 23 mg/kg.

And the ED50 (Mus musculus [3])?
The ED50 was 14 mg/kg.

What about the ED50 (Mus musculus [4]) of the same compound?
Its ED50 is 13 mg/kg.

What about the ED50 (Mus musculus [5]) of the same compound?
Its ED50 is 0.7 mg/kg.

For `C/N=C(/Cc1ccc2ccccc2c1Cl)NC.Cl`, which ED50 (Mus musculus [3]) is on record?
The ED50 was 15 mg/kg.

What about the ED50 (Mus musculus [4]) of the same compound?
Its ED50 is 11 mg/kg.

And the ED50 (Mus musculus [5])?
Its ED50 is 26.1 mg/kg.

For `C/N=C(/Cc1ccc2cc(C)ccc2c1)NC.Cl`, which ED50 (Mus musculus [9]) is on record?
The ED50 was “inactive”.

And the ED50 (Mus musculus [6])?
The ED50 was 31.6 mg/kg.

And the ED50 (Mus musculus [4])?
Its ED50 is 19.6 mg/kg.

Which ED50 (Mus musculus [10]) does the source give for `C/N=C(/Cc1c(O)ccc2ccccc12)NC` here?
Its ED50 is “inactive”.

With `Cl.N=C(Cc1ccc2ccccc2c1Cl)N1CCCC1` as the compound, how does the ED50 (Mus musculus [6]) read?
Its ED50 is 2.9 mg/kg.

For `C/N=C(/Cc1ccc(OC)c(OC)c1)NC`, which ED50 (Mus musculus [2]) is on record?
The ED50 was “inactive”.

Which ED50 (Mus musculus [1]) does the source give for `Cl.Cl.N=C(Cc1ccc2ccccc2c1Cl)NCCCN1CCOCC1` here?
Its ED50 is 3.2 mg/kg.

For `CN1CCN(C(=N)Cc2ccc3ccccc3c2)CC1.Cl`, which ED50 (Mus musculus [3]) is on record?
Its ED50 is 14.7 mg/kg.

For `Cl.N=C(Cc1ccc2ccccc2c1)N1CCCCC1`, which ED50 (Mus musculus [6]) is on record?
The ED50 was 11 mg/kg.

Which ED50 (Mus musculus [7]) does the source give for `COc1ccc2cc(CC(=N)N3CCC(c4ccccc4)CC3)ccc2c1` here?
The ED50 was “inactive”.

For `C/N=C(/Cc1ccc([N+](=O)[O-])cc1)NC.Cl`, which LD50 [11] is on record?
The LD50 was 215 mg/kg.

What about the selectivity ratio [12] of the same compound?
Its selectivity ratio is 213.

What about the ED50 (Mus musculus [13]) of the same compound?
Its ED50 is “inactive”.

And the ED50 (Mus musculus [3])?
The ED50 was 3.2 mg/kg.

What about the ED50 (Mus musculus [4]) of the same compound?
The ED50 was 3.2 mg/kg.

And the selectivity ratio [14]?
Its selectivity ratio is 67.

What about the ED50 (Mus musculus [5]) of the same compound?
Its ED50 is 20 mg/kg.

And the LD50 [15]?
Its LD50 is 681 mg/kg.

For `N=C(Cc1ccc2ccccc2c1Cl)N1CCN(C(c2ccccc2)c2ccccc2)CC1`, which ED50 (Mus musculus [7]) is on record?
Its ED50 is “inactive”.

Which ED50 (Mus musculus [1]) does the source give for `Cl.N=C(Cc1ccc2ccccc2c1Cl)N1CCC(O)(c2ccc(Cl)cc2)CC1` here?
The ED50 was 10.8 mg/kg.

For `CC/N=C(/COc1cc(Cl)c(Cl)cc1Cl)NCC`, which ED50 (Mus musculus [2]) is on record?
The ED50 was “inactive”.

For `CC/N=C(/Cc1ccc2cc(C)ccc2c1)NCC`, which ED50 (Mus musculus [16]) is on record?
Its ED50 is “inactive”.

For `C/N=C(\NC)c1ccc(Cl)c(Cl)c1.Cl`, which LD50 [11] is on record?
The LD50 was 60 mg/kg.

And the selectivity ratio [17]?
Its selectivity ratio is 6.

And the selectivity ratio [12]?
Its selectivity ratio is 20.

What about the ED50 (Mus musculus [18]) of the same compound?
The ED50 was 2.4 mg/kg.

And the ED50 (Mus musculus [13])?
Its ED50 is “inactive”.

And the ED50 (Mus musculus [3])?
Its ED50 is 10.8 mg/kg.

What about the ED50 (Mus musculus [4]) of the same compound?
Its ED50 is 9.3 mg/kg.

What about the ED50 (Mus musculus [5]) of the same compound?
Its ED50 is 2.4 mg/kg.

What about the LD50 [15] of the same compound?
Its LD50 is 215 mg/kg.

And the ED50 (Mus musculus [19])?
The ED50 was 9.3 mg/kg.

For `COc1ccc2cc(CC(=N)N3CCCC3)ccc2c1`, which ED50 (Mus musculus [7]) is on record?
Its ED50 is “inactive”.

Which results are given for `CC/N=C(/Cc1ccc2ccccc2c1)NCC.Cl`?
ED50 (Mus musculus [1]): 31 mg/kg; ED50 (Mus musculus [4]): 19.6 mg/kg; ED50 (Mus musculus [5]): 19.6 mg/kg

With `CC/N=C(/Cc1c(Cl)ccc(Cl)c1Cl)NCC` as the compound, how does the ED50 (Mus musculus [2]) read?
The ED50 was “inactive”.

Which ED50 (Mus musculus [6]) does the source give for `Cl.N=C(Cc1ccc2ccccc2c1)N1CCC(c2ccccc2)CC1` here?
Its ED50 is 14.7 mg/kg.
